Activity calls are given as the source filed them.
Experiments:
[1] = Antioxidant activity assessed as trolox equivalent of APPH-induced radical scavenging activity at 1 to 10 uM preincubated for 15 mins followed by AAPH challenge measured every minute for 90 minutes by ORAC fluorescence assay; type: functional
Outline: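 ORAC-FL in phosphate buffer pH 7.4. Samples (1–10 µM) preincubated with fluorescein (150 nM final) 15 min at 37 °C, then AAPH (12 mM final) added. Fluorescence (ex 485/em 535 nm) read each minute for 90 min. Net AUC over blank converted to Trolox equivalents using a 1–8 µM Trolox curve. Duplicates, at least 3 independent assays.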

[2] = target: Butyrylcholinesterase (Rattus norvegicus) (UniProt Q9JKC1); test: Inhibition of rat serum BuChE using butyrylthiocholine iodide as substrate at 50 uM after 15 mins by Ellman's method
Sequence of Butyrylcholinesterase (Rattus norvegicus) (Q9JKC1 as listed by the source): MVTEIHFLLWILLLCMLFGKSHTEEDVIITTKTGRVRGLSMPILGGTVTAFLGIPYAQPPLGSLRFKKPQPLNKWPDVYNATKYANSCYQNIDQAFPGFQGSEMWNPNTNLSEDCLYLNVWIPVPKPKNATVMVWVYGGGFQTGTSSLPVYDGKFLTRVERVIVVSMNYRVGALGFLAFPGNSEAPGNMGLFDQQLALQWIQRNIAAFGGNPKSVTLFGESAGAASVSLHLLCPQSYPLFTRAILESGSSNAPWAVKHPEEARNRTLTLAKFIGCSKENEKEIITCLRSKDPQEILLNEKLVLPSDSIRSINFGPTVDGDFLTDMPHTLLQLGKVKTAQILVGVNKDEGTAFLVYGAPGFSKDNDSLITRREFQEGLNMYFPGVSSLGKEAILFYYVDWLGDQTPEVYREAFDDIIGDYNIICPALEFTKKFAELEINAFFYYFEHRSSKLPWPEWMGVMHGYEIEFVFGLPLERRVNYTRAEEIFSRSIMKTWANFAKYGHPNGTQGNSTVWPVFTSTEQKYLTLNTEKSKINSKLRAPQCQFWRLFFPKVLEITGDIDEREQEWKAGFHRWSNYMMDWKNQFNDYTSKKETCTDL
Outline: (§1)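 Modified Ellman assay in phosphate buffer pH 7.4. Enzyme sources: AChE from 5% rat cortex homogenate, preincubated 5 min with iso-OMPA to block BuChE; BuChE from 25% rat serum. Substrates were acetylthiocholine or butyrylthiocholine iodide. Compounds incubated 15 min at 37 °C, then DTNB added; A405 read. IC50 derived; triplicate, 3 independent experiments; "no active" means under 5% inhibition at 50 µM.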

Acetylcholinesterase [3] = target: T1, Acetylcholinesterase (Rattus norvegicus, UniProt P37136); test: Inhibition of rat cortex homogenate AchE using acetylthiocholine iodide as substrate after 15 mins by Ellman's method
T1 sequence (P37136 whole entry): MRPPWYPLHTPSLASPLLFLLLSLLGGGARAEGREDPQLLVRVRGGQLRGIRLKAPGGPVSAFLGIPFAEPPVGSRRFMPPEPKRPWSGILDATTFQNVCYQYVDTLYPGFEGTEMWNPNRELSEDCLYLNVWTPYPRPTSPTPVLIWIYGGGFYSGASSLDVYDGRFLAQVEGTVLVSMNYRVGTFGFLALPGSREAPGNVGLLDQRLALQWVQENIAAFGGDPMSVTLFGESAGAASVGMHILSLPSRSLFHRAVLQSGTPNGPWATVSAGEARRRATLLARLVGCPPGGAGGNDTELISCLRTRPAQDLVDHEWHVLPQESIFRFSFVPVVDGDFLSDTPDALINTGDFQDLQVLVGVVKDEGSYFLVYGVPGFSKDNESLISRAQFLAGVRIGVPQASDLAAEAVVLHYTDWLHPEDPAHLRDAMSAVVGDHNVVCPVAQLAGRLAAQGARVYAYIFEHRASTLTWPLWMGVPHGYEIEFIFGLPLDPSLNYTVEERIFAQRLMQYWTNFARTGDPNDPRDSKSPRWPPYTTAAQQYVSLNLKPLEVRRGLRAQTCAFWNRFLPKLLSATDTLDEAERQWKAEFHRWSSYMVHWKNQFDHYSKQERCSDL

Acetylcholinesterase [4] = target: Acetylcholinesterase (Electrophorus electricus, UniProt O42275); test: Inhibition of electric eel AchE using acetylthiocholine iodide as substrate after 15 mins by Ellman's method
Sequence of Acetylcholinesterase (Electrophorus electricus, UniProt O42275) (O42275 whole entry): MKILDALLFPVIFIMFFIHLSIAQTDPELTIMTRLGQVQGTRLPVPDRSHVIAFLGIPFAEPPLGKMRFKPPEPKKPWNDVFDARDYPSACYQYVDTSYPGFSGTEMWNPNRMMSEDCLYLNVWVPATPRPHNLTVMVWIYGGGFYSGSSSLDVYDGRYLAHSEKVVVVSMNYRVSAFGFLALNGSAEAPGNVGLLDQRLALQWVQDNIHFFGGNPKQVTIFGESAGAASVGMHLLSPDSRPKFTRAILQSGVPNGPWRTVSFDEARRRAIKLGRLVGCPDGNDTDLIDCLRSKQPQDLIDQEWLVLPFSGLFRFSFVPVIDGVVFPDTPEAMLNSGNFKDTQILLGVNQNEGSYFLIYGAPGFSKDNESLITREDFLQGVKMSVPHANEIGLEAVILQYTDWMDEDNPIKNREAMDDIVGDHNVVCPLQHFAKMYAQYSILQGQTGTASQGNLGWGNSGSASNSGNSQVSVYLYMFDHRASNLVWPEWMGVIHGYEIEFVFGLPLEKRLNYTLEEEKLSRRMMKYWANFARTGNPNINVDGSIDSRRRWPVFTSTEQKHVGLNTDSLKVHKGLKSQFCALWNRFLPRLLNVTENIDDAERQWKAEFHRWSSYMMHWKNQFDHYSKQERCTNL

Acetylcholinesterase [5] = target: T2, Acetylcholinesterase (Homo sapiens, UniProt P22303); test: Inhibition of human erythrocytes AchE using acetylthiocholine iodide as substrate at 50 uM after 15 mins by Ellman's method
T2 sequence (P22303 whole entry): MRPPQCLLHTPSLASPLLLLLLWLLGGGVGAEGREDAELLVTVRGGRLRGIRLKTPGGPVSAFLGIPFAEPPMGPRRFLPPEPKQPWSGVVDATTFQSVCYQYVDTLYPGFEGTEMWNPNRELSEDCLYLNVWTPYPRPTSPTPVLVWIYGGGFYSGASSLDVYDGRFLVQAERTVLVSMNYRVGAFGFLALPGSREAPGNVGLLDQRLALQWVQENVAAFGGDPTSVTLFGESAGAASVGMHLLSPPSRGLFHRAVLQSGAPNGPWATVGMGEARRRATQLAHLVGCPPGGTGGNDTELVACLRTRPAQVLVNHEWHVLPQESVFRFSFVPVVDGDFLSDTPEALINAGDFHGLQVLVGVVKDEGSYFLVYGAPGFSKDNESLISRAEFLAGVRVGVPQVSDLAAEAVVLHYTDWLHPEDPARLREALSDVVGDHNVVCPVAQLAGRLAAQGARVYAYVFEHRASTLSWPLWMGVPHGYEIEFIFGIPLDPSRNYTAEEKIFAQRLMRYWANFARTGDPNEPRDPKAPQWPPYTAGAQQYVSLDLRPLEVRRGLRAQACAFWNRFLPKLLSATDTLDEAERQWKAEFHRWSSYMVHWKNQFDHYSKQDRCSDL
Outline: (§2)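 Modified Ellman assay with purified eel or human erythrocyte AChE (0.05 U/mL final) in phosphate buffer pH 8.0. Compound and enzyme incubated 15 min at 37 °C with acetylthiocholine iodide, then DTNB added; absorbance read at 412 nm. IC50 is the concentration giving 50% inhibition. Assays in triplicate, 3 independent experiments; "no active" means under 5% inhibition at 50 µM.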

[6] = target: Acetylcholinesterase (Electrophorus electricus) (UniProt O42275); test: Inhibition of electric eel AchE using acetylthiocholine iodide as substrate at 50 uM after 15 mins by Ellman's method; outline: as §2
Sequence of Acetylcholinesterase (Electrophorus electricus) (O42275 24-633 limits assumed): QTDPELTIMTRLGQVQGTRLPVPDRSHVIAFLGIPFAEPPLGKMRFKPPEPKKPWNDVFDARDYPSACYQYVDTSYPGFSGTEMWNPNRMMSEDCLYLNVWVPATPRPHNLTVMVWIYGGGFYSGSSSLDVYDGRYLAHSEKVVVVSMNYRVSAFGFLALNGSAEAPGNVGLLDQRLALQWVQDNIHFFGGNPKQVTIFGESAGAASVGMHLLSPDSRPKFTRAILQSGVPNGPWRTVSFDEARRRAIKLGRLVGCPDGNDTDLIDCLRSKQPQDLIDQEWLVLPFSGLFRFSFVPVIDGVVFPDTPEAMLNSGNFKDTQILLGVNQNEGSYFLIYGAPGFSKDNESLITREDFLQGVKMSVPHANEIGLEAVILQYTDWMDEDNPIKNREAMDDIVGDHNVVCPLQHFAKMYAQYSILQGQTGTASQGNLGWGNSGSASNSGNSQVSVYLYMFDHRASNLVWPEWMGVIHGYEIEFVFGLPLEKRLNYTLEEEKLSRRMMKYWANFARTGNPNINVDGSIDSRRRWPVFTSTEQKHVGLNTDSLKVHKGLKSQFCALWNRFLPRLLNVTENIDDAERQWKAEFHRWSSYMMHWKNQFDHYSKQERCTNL

[7] = target: T3, Acetylcholinesterase (Rattus norvegicus) (UniProt P37136); test: Inhibition of rat cortex homogenate AchE using acetylthiocholine iodide as substrate at 50 uM after 15 mins by Ellman's method; outline: as §1
T3 sequence (whole entry): T1 sequence (P37136 whole entry)

Mus musculus [8] = test: Cognition enhancing effect against scopolamine-induced memory deficit in po dosed Kunming mouse assessed as increase in latency time administered 1 hr before training followed by scopolamine challenge for 7 days measured after 24 hrs by step-down passive avoidance test; type: functional, organism-based
Outline: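 Kunming mice, six weeks old, 18–22 g, either sex, n=10 per group. Oral dosing at 2, 6, 18 or 3, 9, 27 mg/kg in vegetable oil, 1 h before training; vehicle as negative control. Scopolamine (3 mg/kg i.p., in saline) given 30 min later. Behavioural testing after 7 days of treatment. Step-down training used a 0.5 mA, 2 s foot shock. Latency measured 24 h later, cut-off 300 s; mean ± SEM.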

[9] = target: Amyloid-beta precursor protein (Homo sapiens) (UniProt P05067); test: Induction of amyloid beta (1 to 42) (unknown origin) disaggregation assessed as reduction of Cu2+-induced amyloid beta fibril formation at 25 uM after 24 hrs by thioflavin T fluorescence method; design: scale not given: the % may be the effect or the level left
Sequence of Amyloid-beta precursor protein (Homo sapiens) (P05067 whole entry): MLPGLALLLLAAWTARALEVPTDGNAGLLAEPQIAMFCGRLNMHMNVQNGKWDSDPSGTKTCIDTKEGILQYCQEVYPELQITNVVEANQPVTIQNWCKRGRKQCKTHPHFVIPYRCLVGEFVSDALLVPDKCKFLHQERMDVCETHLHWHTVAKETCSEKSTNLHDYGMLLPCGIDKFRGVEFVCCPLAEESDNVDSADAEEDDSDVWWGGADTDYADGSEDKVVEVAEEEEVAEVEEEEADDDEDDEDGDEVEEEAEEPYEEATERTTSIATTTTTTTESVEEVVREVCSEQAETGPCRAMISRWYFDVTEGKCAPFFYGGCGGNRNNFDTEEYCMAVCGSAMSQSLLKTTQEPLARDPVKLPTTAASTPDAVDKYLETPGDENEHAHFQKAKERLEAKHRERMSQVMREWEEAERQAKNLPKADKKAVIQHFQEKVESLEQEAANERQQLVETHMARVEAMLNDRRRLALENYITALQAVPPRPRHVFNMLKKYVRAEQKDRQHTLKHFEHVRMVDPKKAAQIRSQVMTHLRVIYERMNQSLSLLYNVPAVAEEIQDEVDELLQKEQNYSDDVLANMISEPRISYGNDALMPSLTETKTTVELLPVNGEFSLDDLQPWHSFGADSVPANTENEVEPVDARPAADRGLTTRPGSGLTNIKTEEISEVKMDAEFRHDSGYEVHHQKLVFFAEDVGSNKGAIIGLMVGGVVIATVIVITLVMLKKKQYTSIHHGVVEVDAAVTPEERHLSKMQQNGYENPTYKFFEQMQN
Outline: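 Aβ1-42 (25 µM final, HFIP-pretreated) and Cu2+ (25 µM) in HEPES pH 6.6 with 150 mM NaCl, incubated 24 h at 37 °C. Test compound (25 µM final) then added for a further 24 h at 37 °C, wells sealed. Read by ThT in glycine-NaOH pH 8.5 (ex 446/em 490 nm). DMSO 12.5% final; triplicate.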

[10] = target: Amyloid-beta precursor protein (Homo sapiens) (UniProt P05067); test: Inhibition of Cu2+-induced amyloid beta (1 to 42) (unknown origin) aggregation at 25 uM after 24 hrs by thioflavin T fluorescence method
Outline: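 Aβ1-42 (25 µM final, HFIP-pretreated) with an equimolar amount of Cu2+ (25 µM) in HEPES pH 6.6 with 150 mM NaCl. Incubated with or without compound (10–35 µM final) 24 h at 37 °C. ThT in glycine-NaOH pH 8.5 added, fluorescence ex 446/em 490 nm. DMSO 12.5% final. Percent inhibition relative to no-inhibitor wells; triplicate, mean of 3 independent experiments.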

[11] = target: Amyloid-beta precursor protein (Homo sapiens) (UniProt P05067); test: Inhibition of self-induced amyloid beta (1 to 42) (unknown origin) aggregation at 25 uM after 24 hrs by thioflavin T fluorescence method
Outline: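 HFIP-pretreated Aβ1-42 (25 µM final) incubated with compound (10–50 µM) in 50 mM phosphate pH 7.4 for 24 h at 37 °C, wells sealed. ThT in glycine-NaOH pH 8.5 added; fluorescence ex 446/em 490 nm. DMSO 12.5% final. Percent inhibition relative to peptide without inhibitor; triplicate, mean of 3 independent experiments.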

Acetylcholinesterase [12] = target: T2, Acetylcholinesterase; test: Inhibition of human erythrocytes AchE using acetylthiocholine iodide as substrate after 15 mins by Ellman's method
Mus musculus [13] = test: Cognition enhancing effect against scopolamine-induced memory deficit in Kunming mouse assessed as increase in latency time at 5 mg/kg, po administered 1 hr before training followed by scopolamine challenge for 7 days measured after 24 hrs by step-down passive avoidance test; type: functional, organism-based; design: dose 5 mg/kg
Outline: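 Kunming mice (18–22 g, six weeks old, either sex), 10 per group. Drug in vegetable oil given orally 1 h before training, with scopolamine (3 mg/kg i.p., in 0.9% saline) 30 min later. Behavioural testing one day after 7 days of treatment. Training: 0.5 mA, 2 s foot shock on stepping down from a block. Step-down latency measured 24 h later, 300 s cut-off. Mean ± SEM.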

| Compound | Activity [1] | inhibition [2] | IC50 (Acetylcholinesterase [3]) | other results |
| --- | --- | --- | --- | --- |
| CCN(CCCOc1ccc(-c2coc3cc(O)cc(O)c3c2=O)cc1)Cc1ccccc1OC | 0.64 | 17.6% | 16 µM | – |
| CCN(CCCOc1cc(O)c2c(=O)c(-c3ccc(O)cc3)coc2c1)Cc1ccccc1 | 1.12 | 9.9% | 1.42 µM | – |
| CN(CCCCOc1ccc(-c2coc3cc(O)cc(O)c3c2=O)cc1)Cc1ccccc1 | 0.32 | 10.8% | 3.79 µM | – |
| CCN(CCCOc1ccc(-c2coc3cc(OCCCN(CC)Cc4ccccc4OC)cc(O)c3c2=O)cc1)Cc1ccccc1OC | 0.49 | 12.5% | 0.21 µM | IC50 (Acetylcholinesterase [4]): 0.16 µM |
| COc1ccccc1CN(C)CCCCOc1ccc(-c2coc3cc(O)cc(O)c3c2=O)cc1 | 1.1 | 9.7% | 5.31 µM | – |
| CN(CCCOc1ccc(-c2coc3cc(O)cc(O)c3c2=O)cc1)Cc1ccccc1 | 0.46 | < 5% | 49.3 µM | – |
| COc1ccccc1CN(C)CCCOc1ccc(-c2coc3cc(O)cc(O)c3c2=O)cc1 | 0.62 | < 5% | 37.4 µM | – |
| CCN(CCCCOc1ccc(-c2coc3cc(O)cc(O)c3c2=O)cc1)Cc1ccccc1 | 0.6 | < 5% | 12.8 µM | – |
| COc1ccccc1CN(C)CCCCCCOc1cc(O)c2c(=O)c(-c3ccc(O)cc3)coc2c1 | 2.7 | < 5% | 3.19 µM | – |
| CCN(CCCOc1cc(O)c2c(=O)c(-c3ccc(O)cc3)coc2c1)Cc1ccccc1OC | 1.02 | < 5% | 0.47 µM | – |
| CCN(CCCCOc1cc(O)c2c(=O)c(-c3ccc(O)cc3)coc2c1)Cc1ccccc1 | 2.4 | 10.4% | 2.42 µM | – |
| CCN(CCCCOc1cc(O)c2c(=O)c(-c3ccc(O)cc3)coc2c1)Cc1ccccc1OC | 1.06 | 7.7% | 0.83 µM | – |
| O=c1c(-c2ccc(O)cc2)coc2cc(O)cc(O)c12 | 5 | < 5% | – | inhibition (Acetylcholinesterase [5]): < 5%; inhibition [6]: < 5%; inhibition [7]: < 5% |
| CCN(CCCCCCOc1cc(O)c2c(=O)c(-c3ccc(O)cc3)coc2c1)Cc1ccccc1 | 1.2 | < 5% | 0.35 µM | Activity (Mus musculus [8]): Dose-dependent effect; Activity [9]: 36.1%; inhibition [10]: 72.1%; inhibition [11]: 34.3%; IC50 (Acetylcholinesterase [12]): 5.8 µM; IC50 (Acetylcholinesterase [4]): 4.98 µM |
| CCN(CCCCOc1ccc(-c2coc3cc(O)cc(O)c3c2=O)cc1)Cc1ccccc1OC | 1.1 | 6.7% | 1.45 µM | Activity (Mus musculus [8]): Dose-dependent effect; Activity [9]: 39.2%; inhibition [10]: 71.9%; inhibition [11]: 24.6%; IC50 (Acetylcholinesterase [12]): 3.88 µM; IC50 (Acetylcholinesterase [4]): 15.9 µM |
| CCN(CCCCCCOc1ccc(-c2coc3cc(OCCCCCCN(CC)Cc4ccccc4OC)cc(O)c3c2=O)cc1)Cc1ccccc1OC | 0.13 | 11.6% | 0.51 µM | IC50 (Acetylcholinesterase [4]): 3.79 µM |
| CN(CCCCOc1cc(O)c2c(=O)c(-c3ccc(O)cc3)coc2c1)Cc1ccccc1 | 1 | 8.9% | 54.5 µM | – |
| COc1cc2c(cc1OC)C(=O)C(CC1CCN(Cc3ccccc3)CC1)C2 (configuration not stated) | – | – | – | Activity (Mus musculus [13]): Active |
| COc1ccccc1CN(C)CCCCOc1cc(O)c2c(=O)c(-c3ccc(O)cc3)coc2c1 | 1.56 | < 5% | 5.55 µM | – |
| CCN(CCCCCCOc1ccc(-c2coc3cc(O)cc(O)c3c2=O)cc1)Cc1ccccc1OC | 0.38 | < 5% | 1.69 µM | – |
| CCN(CCCOc1ccc(-c2coc3cc(O)cc(O)c3c2=O)cc1)Cc1ccccc1 | 0.58 | 11.6% | 42.8 µM | – |
| CCN(CCCCCCOc1ccc(-c2coc3cc(O)cc(O)c3c2=O)cc1)Cc1ccccc1 | 0.29 | < 5% | 38.4 µM | – |
| CCN(CCCCCCOc1cc(O)c2c(=O)c(-c3ccc(O)cc3)coc2c1)Cc1ccccc1OC | 0.56 | < 5% | 0.53 µM | – |
| COc1ccccc1CN(C)CCCOc1cc(O)c2c(=O)c(-c3ccc(O)cc3)coc2c1 | 1.05 | < 5% | 13.5 µM | – |
| COc1cc(/C=C/C(=O)CC(=O)/C=C/c2ccc(O)c(OC)c2)ccc1O | – | – | – | inhibition [10]: 64% |
| COc1ccccc1CN(C)CCCCCCOc1ccc(-c2coc3cc(O)cc(O)c3c2=O)cc1 | 0.4 | < 5% | 5.62 µM | – |
| CN(CCCCCCOc1ccc(-c2coc3cc(O)cc(O)c3c2=O)cc1)Cc1ccccc1 | 0.3 | 7.7% | 3.54 µM | – |
| CN(CCCCCCOc1cc(O)c2c(=O)c(-c3ccc(O)cc3)coc2c1)Cc1ccccc1 | 0.65 | < 5% | 4.24 µM | – |
| CN(CCCOc1cc(O)c2c(=O)c(-c3ccc(O)cc3)coc2c1)Cc1ccccc1 | 0.89 | 7.4% | 36.3 µM | – |
| CCN(CCCCOc1ccc(-c2coc3cc(OCCCCN(CC)Cc4ccccc4)cc(O)c3c2=O)cc1)Cc1ccccc1 | 0.26 | 10.3% | 0.9 µM | – |
